Tests used:
[1] = assay type: in vivo, human; details: for dose proportionality of PK: p.o. tablet dosing
Outline: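 Plasma parent, M5 and M6 concentration-time data came from clinical studies. In healthy volunteers, dosing was i.v., 150–600 mg single-dose tablet p.o., or 300–750 mg multiple-dose tablet. In HCV patients, dosing was 50–300 mg single-dose or 50–400 mg multiple-dose capsule, or 300–450 mg multiple-dose tablet; 450 mg once daily gave Day 7 profiles with washout. Itraconazole DDI: healthy volunteers; HCV patients received 300 mg multiple-dose tablet plus 200 mg multiple-dose itraconazole.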

Minimal PBPK model = assay type: in vivo, human

With `C[C@@]1(Cl)[C@H](O)[C@@H](CO)O[C@H]1n1ccc(=O)[nH]c1=O` [M6] the “effect of itraconazole coadministration on early metabolite profile” value ([1]; itraconazole DDI, plasma) was “first M6 peak was almost absent” and the “dose proportionality of PK” value [1] was “not dose proportional”.

With `CC(C)OC(=O)[C@@H](C)N[P@@](=O)(OC[C@H]1O[C@@H](n2ccc(=O)[nH]c2=O)[C@](C)(Cl)[C@@H]1O)Oc1ccccc1` [uprifosbuvir] the “effect of itraconazole coadministration on uprifosbuvir exposure” value ([1]; itraconazole DDI study, plasma) was “large increase in uprifosbuvir exposure”, the “effect of itraconazole coadministration on uprifosbuvir tmax” value ([1]; itraconazole DDI study, plasma) was “delayed time to reach maximum uprifosbuvir plasma concentration” and the “dose proportionality of PK” value [1] was “dose proportional”. The “share of unabsorbed uprifosbuvir dose metabolized into M5” value (Minimal PBPK model; gut) was 11%, the “share of unabsorbed uprifosbuvir dose metabolized into M6” value (Minimal PBPK model; gut) was 52% and the “share of unabsorbed uprifosbuvir dose metabolized into pseudo-M4” value (Minimal PBPK model; gut) was 37%. The “unabsorbed fraction of uprifosbuvir dose (metabolized in gut)” value (Minimal PBPK model; p.o., based on the model) was 86% and the “uprifosbuvir dose estimated to reach the liver unchanged” value (Minimal PBPK model; p.o., based on the model) was “about 14%”.

From article PMC8302237 (CPT: Pharmacometrics & Systems Pharmacology, 2021)
